# Screens from PubChem BioAssay.
# In the library only some 3.7% were active in any assay of this set; here they are far more common.
# KCNK3 block – human KCNK3 channel inhibition, primary screen | AID 602410 | B-score at 10 µM | 340,000 compounds, 0.84% hits | CHO-KCNK3 thallium flux, FluxOR fluorescence; hits give low values;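 active means B-score under library mean minus 4 SD, starting fluorescence ratio at most library mean plus 5 SD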;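 further: more negative B-score means stronger inhibition of thallium flux through KCNK3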
# KCNQ1 block – human KCNQ1 channel inhibition | P51787 | CHO-K1 KCNQ1, FluxOR thallium flux fluorescence; hits give high values | B-score at 10 µM | 310,000 compounds, 1.3% hits;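 active means compounds whose thallium flux B-score, printed positive for inhibition, exceeds three library SD while starting fluorescence stays within three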;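 further: channel opened by potassium depolarization with thallium stimulus after 20 min compound exposure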
# KCNQ1 pot – potentiates or activates the human KCNQ1 potassium channel | P51787 | CHO-K1 KCNQ1, thallium flux FluxOR fluorescence; hits give high values | B-score at 10 µM | 310,000 compounds, 0.35% hits | AID 2648;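 active means fluorescence ratio B-score, a plate-corrected score, at least three library SD, with initial intensity B-score within 5 SD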
#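 Assay system: CHO-K1 cells stably expressing KCNQ1. Medium: assay buffer for compound exposure, DMSO matched across wells. Timing: 37 °C overnight plating, 90-min dark dye load, 20-min compound pretreatment. Signal: kinetic FluxOR fluorescence, 10 s baseline plus 110 s post-stimulus.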
# Kir21 inh – Kir2.1 (mouse) channel inhibition | HEK293-Kir2.1, FluxOR thallium flux fluorescence; hits give low values | B-score at 10 µM | 310,000 compounds, 0.85% hits;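 active means fluorescence ratio B-score at or below minus 3 SD of library scores, with starting-brightness B-score within 2 SD, cut at about -4.2 in these data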;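 further: channel flux triggered by added potassium and thallium sulfate stimulus; B-score of peak minus minimum fluorescence over baseline after thallium stimulus; more negative B-score means stronger Kir2.1 block with less thallium influx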
# KCNK9 inh – human KCNK9 channel inhibition; Q9NPC2; HEK293 KCNK9, FluxOR thallium flux fluorescence; hits give low values; B-score at 10 µM; 310,000 compounds, 1.2% hits; AID 488922;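 active means ratio B-score over 3 SD below the library mean, with starting fluorescence within 5 SD of its mean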;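 further: negative B-score means less thallium flux so channel inhibition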
# Target sequence (Q9NPC2 whole entry, looked up): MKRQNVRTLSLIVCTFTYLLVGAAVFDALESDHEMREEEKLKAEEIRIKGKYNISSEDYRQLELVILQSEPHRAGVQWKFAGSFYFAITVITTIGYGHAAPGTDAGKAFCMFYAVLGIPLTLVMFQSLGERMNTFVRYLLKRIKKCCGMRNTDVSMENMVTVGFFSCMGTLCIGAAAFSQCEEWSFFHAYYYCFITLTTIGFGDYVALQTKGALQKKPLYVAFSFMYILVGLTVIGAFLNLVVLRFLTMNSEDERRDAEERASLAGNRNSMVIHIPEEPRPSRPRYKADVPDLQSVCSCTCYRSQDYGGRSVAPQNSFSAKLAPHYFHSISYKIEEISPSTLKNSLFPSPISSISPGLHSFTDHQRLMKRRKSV
# hERG rescue – compounds protecting human hERG from proarrhythmic drug block; activation (rescue from dofetilide block), less the hit threshold, % at 10 µM; 310,000 compounds, 0.51% hits; Q12809; CHO-hERG, FluxOR thallium flux, dofetilide IC70 present;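 active means activation above the mean of controls blocked by dofetilide plus 5 SD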;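 further: thallium influx through hERG after potassium depolarization seen as dye fluorescence rise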
# * hit, by the source's call; i = inactive; · = no result shown.
SMILES,KCNK3 block,KCNQ1 block,KCNQ1 pot,Kir21 inh,KCNK9 inh,hERG rescue
O=C(CSc1nc2ccccc2n1Cc1ccc(Cl)cc1)N/N=C/c1ccc(C(=O)O)cc1,i,i,i,2.3,-6.8*,-5
Cc1ccc(CSCCNC(=O)CN2C(=O)c3ccccc3S2(=O)=O)cc1,i,i,i,0.08,i,4.9*
CCC(=O)c1ccc(OCC(O)CN(CCc2ccccc2)Cc2ccccc2)cc1 (configuration not stated),i,7*,i,-1.8,i,-21
COc1cc(N(C)C)ccc1C=c1c2ccccc2n2c1cc(-c1ccccc1)[n+]2C,i,·,·,·,·,·
C=CCNC(=O)NC(=O)COC(=O)/C(C#N)=C/c1cc(C)n(CCC(C)C)c1C,i,i,i,-0.11,i,-5
O=C(Nc1nnc(-c2ccc(F)cc2)o1)c1cc(Cl)sc1Cl,i,i,23*,-0.7,i,10*
C=CCNc1nc(Cl)nc(Nc2ccc([N+](=O)[O-])cc2)n1,i,i,i,0.21,i,-2
Cc1nc2ccccc2c2oc(C(=O)Nc3ccc4c(c3)OCCO4)cc12,i,i,i,1.6,i,-10
CC1(C)NC(=O)N(CC(=O)N2CCN(c3ccc([N+](=O)[O-])cc3)CC2)C1=O,i,·,·,·,·,·
COC(=O)c1sc(S(=O)(=O)NCc2ccccc2)c(C(=O)OC)c1C,i,i,i,-5.2*,i,-15
Cc1ccc(CN2CCc3c(OCC(=O)Nc4cccc(C)c4C)cccc3C2=O)cc1,·,i,i,1.3,i,-16
CCn1cc(Br)c(C(=O)Nc2ccccc2C(=O)OC)n1,i,i,i,-0.23,-6.6*,-10
Cc1cccc(NS(=O)(=O)c2c(C)[nH]c(C)c2C(=O)N2CCCC2)c1,i,i,i,-0.23,i,-3
COc1ccc(-c2cnnn2-c2ccc(NC(=O)c3ccc(S(=O)(=O)N4CCCCC4)cc3)cc2)cc1,i,i,i,-1.8,i,-11
CC(C)(C)c1nnc(NC(=O)c2cc(-c3ccccc3)nc3ccccc23)s1,i,6*,i,0.44,i,-17
CCOC(=O)c1sc(NN=C(C(=O)OC)C(=O)OC)c(C(=O)OCC)c1C,i,i,8*,0.03,i,9.0*
CC(=O)c1ccc(NC(=O)CCCN2C(=O)C(c3ccccc3)Oc3cccnc32)cc1 (configuration not stated),i,i,i,-4.2*,i,-4
CCN1C(=O)C(=O)N(CC(=O)N2CCN(c3ccccc3)CC2)C1=O,i,i,i,-0.84,i,-10
Cc1csc(NC(=O)CSc2nnc(NC(=O)COc3ccccc3)s2)n1,i,i,i,0.93,i,2
O=C1OC(Sc2ccccc2)(c2ccccc2)c2ccccc21 (configuration not stated),i,·,·,·,·,·
CCOC(=O)CNC(=O)CSc1nc(Cc2cccs2)nc2ccccc12,i,i,i,-2.8,i,5.2*
COc1cc(F)ccc1S(=O)(=O)n1c(C)nc2ccccc21,i,i,i,-6.5*,i,-6
CCN(C(=O)COc1ccc(N(C)S(=O)(=O)c2ccc(NC(C)=O)cc2)cc1)C1CCCCC1,-8.7*,·,·,·,·,·
COc1ccccc1C(=O)C1CCCN(C(=O)CCc2ccccn2)C1 (configuration not stated),i,i,i,-1.5,i,-4
O=C(CCc1ccc(O)cc1)NNC(=S)NCCc1ccccc1,i,i,i,-1.1,i,-7
SMILES,KCNK3 block,KCNQ1 block,KCNQ1 pot,Kir21 inh,KCNK9 inh,hERG rescue
S=C(NCCc1ccccc1)N/N=C/c1c(Cl)cccc1Cl,i,i,i,0.46,i,11*
Cc1cccc(NC(=S)N/N=C2\CC(C)(C)Oc3ccc(O)cc32)c1,i,i,i,-0.88,i,6.5*
N#Cc1nc(COc2ccc(F)cc2)oc1N1CCC(Cc2ccccc2)CC1,i,i,i,0.05,i,-11
CCn1c(O)c(N=NC(=O)CNc2cccc(C)c2)c2ccccc21,i,i,i,-2,i,2
Cc1nc(COC(=O)c2ccc(S(=O)(=O)N3CCCC3)cc2)cs1,i,i,i,-0.4,i,-14
Nn1c(Cc2cccc3ccccc23)nnc1SCc1ccccc1,i,i,i,-4.6*,i,-5
COc1ccc(CCN(C)C(=O)COc2ccc(C(=O)c3ccccc3)cc2)cc1OC,i,i,i,3.2,i,-10
Cc1c(C(=O)Nc2ccc(F)c(F)c2)oc2ccc(S(=O)(=O)N3CCCCC3)cc12,-10*,i,i,0.59,i,-4
